Only some compounds are listed: those with a hit (about 3.1% of all), similar ones and a draw of the others.
GalR3 antagonist – antagonists of human GalR3; O60755; HEK293 GalR3-CNG cAMP membrane potential fluorescence; galR3 body fused to GalR1 C-terminus; inhibition, % at 3 µM; hit rate 0.44% among 360,000;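 active means inhibition above the screen-wide average plus 3 SD, cut at about 13% in these data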;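 further: forskolin and galanin both at EC90 stimulate the cells; cAMP rise reported by CNG channel membrane potential dye signal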
CHO parental Ca – counter-screen: ATP calcium response change in parental CHO cells. parental CHO-K1, ATP-induced calcium, Fluo-8 fluorescence. hit rate 0.63% among 330,000. inhibition, % at 5.6 µM;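 active means inhibition above that plate's mean sample inhibition plus 3 SD, cut at about 26% in these data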
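test system = CHO parental line | reagent = ATP stimulus | measured by = intracellular calcium via Fluo-8 no-wash fluorescent dye | control set = ATP and no-ATP DMSO wells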
GPR7 antagonist – blocks human GPR7 receptor signaling; P48145; GPR7-expressing cells, fluorescence antagonist assay; inhibition, % at 4.4 µM; hit rate 1.1% among 290,000; in the data active means inhibition above about 16%, passing the limit was not always enough;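 further: cells stimulated with the agonist NPW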
Target sequence (P48145 whole entry, looked up): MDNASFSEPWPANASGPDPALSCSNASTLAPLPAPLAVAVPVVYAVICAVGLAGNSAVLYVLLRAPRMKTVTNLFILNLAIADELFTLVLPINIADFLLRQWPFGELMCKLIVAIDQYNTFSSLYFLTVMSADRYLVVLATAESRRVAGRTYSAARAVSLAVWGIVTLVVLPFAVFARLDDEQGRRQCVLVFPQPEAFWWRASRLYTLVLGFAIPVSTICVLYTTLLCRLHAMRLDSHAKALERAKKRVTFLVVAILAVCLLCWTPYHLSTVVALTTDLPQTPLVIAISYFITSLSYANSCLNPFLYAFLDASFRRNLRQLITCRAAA
OX1R antag-1 – antagonists of human orexin 1 receptor; inhibition, % at 5 µM; hit rate 0.43% among 330,000; CHO/OX1R cells, Fluo-8 calcium fluorescence, orexin A; O43613;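 active means inhibition above its plate's threshold, mean inhibition of all tested compounds on the plate plus 3 SD, cut at about 37% in these data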
OX1R antag-2 – OX1R (human) antagonism | O43613 | inhibition, % at 6.6 µM | AID 485270 | OX1R-expressing cells, FRET antagonist read-out | hit rate 1.8% among 330,000; in the data active means inhibition mostly above about 38%, no sharp cut-off; inactive means mostly below about 40%
GPR7 antag cf – human GPR7 antagonism, confirmation assay; shares compounds with GPR7 antagonist; GPR7-expressing cells, calcium fluorescence antagonist mode; inhibition, % at 4.4 µM; hit rate 52% among 2,400; AID 1952; in the data active means inhibition above about 24%;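 further: stimulated with the GPR7 agonist NPW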
MCHR1 antag – antagonizes human MCHR1, a GPR7 antagonist counter-screen. shares compounds with GPR7 antagonist. MCHR1-expressing cells, fluorescence antagonist assay. inhibition, % at 4.4 µM. hit rate 62% among 2,400; in the data active means inhibition above about 22%
Large screens that a line does not name were inactive (follow-up assays come after a bar, where shown).

CN1CCN(C(=O)C[C@H]2CC[C@H]3[C@@H](COC[C@@H](O)CN3Cc3cccc(F)c3)O2)CC1	none (no result: CHO parental Ca, GPR7 antagonist, OX1R antag-1, OX1R antag-2)
CN(C)Cc1c(C(C)(C)O)[nH]c2cc(F)ccc12	none (no result: CHO parental Ca, GPR7 antagonist, OX1R antag-1, OX1R antag-2)
CC1Sc2ccc(S(=O)(=O)N3CCC(C(=O)NCc4ccc(Cl)cc4)CC3)cc2NC1=O (configuration not stated)	none
C/C(=N/NC(=O)CNc1ccc(Cl)cc1C)c1ccc(C)cc1	none
CCOc1ccc([N+](=O)[O-])cc1CNC1CCCCCCC1	GPR7 antagonist 54 | GPR7 antag cf 38 | MCHR1 antag inactive
CCOc1ccc(NS(=O)(=O)c2ccc(NC(=S)NC(=O)C(C)C)cc2)cc1	none
CSC(=NS(=O)(=O)c1ccc(N)cc1)NS(=O)(=O)c1cccs1	none (no result: CHO parental Ca, GPR7 antagonist, OX1R antag-1, OX1R antag-2)
CCCCCCCN1C(Nc2ccccc2)=NC[C@@H]1CC(C)C	GPR7 antagonist 44 | GPR7 antag cf 40 | MCHR1 antag 34
O=C(c1ccc(Cl)c(Cl)c1)N(Cc1ccco1)c1ccc(O)cc1	GPR7 antagonist 29 | GPR7 antag cf inactive | MCHR1 antag inactive
Cc1ccc2c(c1)N(CC(=O)OC(CC(C)C)C(=O)NC1CCCC1)C(=O)CO2 (configuration not stated)	GPR7 antagonist 28.6 | GPR7 antag cf 30.4 | MCHR1 antag 33.0
c1ccc2c(c1)ccc1ccccc12	none (no result: GPR7 antagonist)
COc1ccc(S(=O)(=O)N2CCN(CC(=O)Nc3cccc(OC)c3)CC2)cc1	GPR7 antagonist 35 | GPR7 antag cf 25 | MCHR1 antag inactive
O=C(CSC1=NCCS1)NC(NC(=O)CSC1=NCCS1)c1ccccc1	GPR7 antagonist 29 | GPR7 antag cf inactive | MCHR1 antag inactive
Cc1cc(C)c2oc(C(=O)N(Cc3ccccc3)c3ccccn3)cc(=O)c2c1	GPR7 antagonist 26 | GPR7 antag cf inactive | MCHR1 antag inactive
Cc1c(Cl)ccc2c1NC(=O)[C@]21N[C@@H](Cc2ccccc2)[C@H]2C(=O)N(c3ccc(F)cc3)C(=O)[C@H]21	GPR7 antagonist 36 | GPR7 antag cf 67 | MCHR1 antag 69
CC(C(=O)Nc1c2c(cc3c1CCC3)CCC2)N1CCCC1 (configuration not stated)	GPR7 antagonist 32 | GPR7 antag cf inactive | MCHR1 antag 28
O=C(CC1C(=O)NCCN1Cc1ccccc1C(F)(F)F)NCCn1cccn1 (configuration not stated)	none
CCCCn1c(CCC(=O)O)nc2cc(S(=O)(=O)N3CCCC3)ccc21	none (no result: GPR7 antagonist)
COC(=O)[C@]12CCCCC=C1N(Cc1ccc3c(c1)OCO3)C(=O)[C@H](CC(=O)N1CCCCC1)C2	none (no result: CHO parental Ca, GPR7 antagonist, OX1R antag-1, OX1R antag-2)
c1ccc(-c2ccc(CN3CCSCC3)cc2)cc1	GPR7 antagonist 24 | GPR7 antag cf inactive | MCHR1 antag inactive
COc1ccc(/C=N/NC(=O)c2cccc(Br)c2)cc1COc1ccccn1	GPR7 antagonist 30.7 | GPR7 antag cf inactive | MCHR1 antag 48.0
Cc1ccc(NC(=O)c2ncn(CCCNCc3ccccn3)n2)cc1C	none (no result: CHO parental Ca, GPR7 antagonist, OX1R antag-1, OX1R antag-2)
CCN(CC(=O)Nc1cccc(C#N)c1)CC(=O)Nc1cccc(OC)c1	GPR7 antagonist 27.3 | GPR7 antag cf 29.6 | MCHR1 antag inactive
Cc1ccccc1-n1ccnc1SCC(=O)NCC1CCCO1 (configuration not stated)	GPR7 antagonist 26.4 | GPR7 antag cf inactive | MCHR1 antag inactive
O=C(NCc1ccccc1)[C@@H]1CCCN1C(=O)[C@H]1CCCN1C(=O)c1ccccc1C(F)(F)F	none (no result: CHO parental Ca, GPR7 antagonist, OX1R antag-1, OX1R antag-2)
COc1ccccc1N1CCN(C(c2ccc(C)cc2)c2nnnn2C(C)C)CC1 (configuration not stated)	none
CC(C)n1cc(/C=N\NC(=O)c2cc3c(ccc4ccccc43)o2)c2ccccc21	none (no result: CHO parental Ca, OX1R antag-1, OX1R antag-2)
O=C(CC[C@H]1O[C@@H](n2ccc(=O)[nH]c2=O)[C@H](O)[C@@H]1O)NCCN1CCOCC1	none (no result: CHO parental Ca, GPR7 antagonist, OX1R antag-1, OX1R antag-2)

Bioassay records (PubChem)
